From ChEMBL document CHEMBL2034931, “Discovery of Novel Small Molecule Mer Kinase Inhibitors for the Treatment of Pediatric Acute Lymphoblastic Leukemia” (ACS Med Chem Lett, 2012)

Key:
[1] = target: T1, Tyrosine-protein kinase receptor UFO (Homo sapiens, UniProt P30530); experiment: Inhibition of Axl using KKKKEEIYFFF-CONH2 as substrate after 180 mins by microfluid capillary electrophoresis assay
T1 sequence (P30530 whole entry): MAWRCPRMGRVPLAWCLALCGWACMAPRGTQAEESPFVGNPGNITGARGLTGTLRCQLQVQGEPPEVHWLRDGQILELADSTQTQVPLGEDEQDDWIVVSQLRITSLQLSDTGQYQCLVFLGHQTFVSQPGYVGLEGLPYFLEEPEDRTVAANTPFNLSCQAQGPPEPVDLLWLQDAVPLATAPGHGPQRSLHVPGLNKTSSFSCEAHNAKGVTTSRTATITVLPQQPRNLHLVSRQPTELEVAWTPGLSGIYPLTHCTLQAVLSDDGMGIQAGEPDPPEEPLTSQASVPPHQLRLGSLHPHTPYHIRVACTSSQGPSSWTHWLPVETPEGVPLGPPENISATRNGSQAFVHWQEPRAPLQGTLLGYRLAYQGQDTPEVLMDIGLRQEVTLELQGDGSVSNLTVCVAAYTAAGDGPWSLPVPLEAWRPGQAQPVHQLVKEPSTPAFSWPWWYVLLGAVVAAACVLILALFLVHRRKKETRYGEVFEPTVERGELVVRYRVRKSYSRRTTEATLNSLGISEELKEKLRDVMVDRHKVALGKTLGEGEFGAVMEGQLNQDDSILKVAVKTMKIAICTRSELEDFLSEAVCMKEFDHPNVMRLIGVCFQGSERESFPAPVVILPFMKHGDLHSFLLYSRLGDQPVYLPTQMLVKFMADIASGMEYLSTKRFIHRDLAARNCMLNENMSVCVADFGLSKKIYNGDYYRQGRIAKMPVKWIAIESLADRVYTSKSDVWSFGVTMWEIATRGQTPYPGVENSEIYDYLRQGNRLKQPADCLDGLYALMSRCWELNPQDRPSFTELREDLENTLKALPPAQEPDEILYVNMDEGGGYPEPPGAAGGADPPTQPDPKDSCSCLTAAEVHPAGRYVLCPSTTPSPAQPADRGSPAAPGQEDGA

[2] = target: T2, Tyrosine-protein kinase receptor TYRO3 (Homo sapiens, UniProt Q06418); experiment: Inhibition of Tyro3 using EFPIYDFLPAKKK-CONH2 as substrate after 180 mins by microfluid capillary electrophoresis assay
T2 sequence (Q06418 whole entry): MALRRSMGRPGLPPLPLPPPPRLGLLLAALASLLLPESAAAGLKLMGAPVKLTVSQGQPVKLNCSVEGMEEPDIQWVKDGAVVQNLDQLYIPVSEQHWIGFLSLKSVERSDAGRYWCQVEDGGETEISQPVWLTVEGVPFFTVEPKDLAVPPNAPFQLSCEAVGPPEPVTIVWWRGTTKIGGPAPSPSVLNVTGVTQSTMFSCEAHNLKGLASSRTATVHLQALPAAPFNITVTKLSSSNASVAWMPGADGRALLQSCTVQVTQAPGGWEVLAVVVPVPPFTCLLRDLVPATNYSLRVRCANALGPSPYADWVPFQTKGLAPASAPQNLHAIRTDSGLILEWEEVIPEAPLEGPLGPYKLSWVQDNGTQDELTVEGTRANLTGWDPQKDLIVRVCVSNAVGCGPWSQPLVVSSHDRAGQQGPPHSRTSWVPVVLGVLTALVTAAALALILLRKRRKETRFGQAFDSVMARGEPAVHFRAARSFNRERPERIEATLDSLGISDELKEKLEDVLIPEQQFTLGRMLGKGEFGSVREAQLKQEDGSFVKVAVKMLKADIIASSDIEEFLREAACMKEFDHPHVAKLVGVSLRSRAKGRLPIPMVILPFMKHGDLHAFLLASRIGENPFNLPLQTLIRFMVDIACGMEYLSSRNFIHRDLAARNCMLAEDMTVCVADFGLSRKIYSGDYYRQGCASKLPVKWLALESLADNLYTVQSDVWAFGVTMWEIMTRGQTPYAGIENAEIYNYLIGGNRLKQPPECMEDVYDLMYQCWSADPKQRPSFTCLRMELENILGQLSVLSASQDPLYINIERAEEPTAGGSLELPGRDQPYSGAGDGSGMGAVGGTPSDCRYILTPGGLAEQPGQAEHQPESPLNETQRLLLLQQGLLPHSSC

[3] = system: Mus musculus; experiment: Volume of distribution at steady state in Swiss mouse at 3 mg/kg, iv; format: ADME, organism-based; parameters: dose 3 mg/kg, route intravenous; conditions: in vivo
[4] = system: Mus musculus; experiment: Oral bioavailability in Swiss mouse at 3 mg/kg; format: ADME, organism-based; conditions: in vivo
[5] = target: Receptor-type tyrosine-protein kinase FLT3 (Homo sapiens) (UniProt P36888); experiment: Inhibition of FLT3 at 10 times IC50 concentration after 90 mins in presence of ATP
Outline: (§1)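 Single-concentration screen across a kinase panel spanning the main kinase families, the TAM family and the related MET family. Each sample was run in duplicate, and the read-out was percent inhibition of kinase activity.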

[6] = target: MAP kinase-activated protein kinase 2 (Homo sapiens) (UniProt P49137); experiment: Inhibition of MAPKAPK2 at 10 times IC50 concentration after 90 mins in presence of ATP; outline: as §1
[7] = target: Proto-oncogene tyrosine-protein kinase receptor Ret (Homo sapiens) (UniProt P07949); experiment: Inhibition of Ret at 10 times IC50 concentration after 90 mins in presence of ATP; outline: as §1
[8] = system: Proto-oncogene tyrosine-protein kinase receptor Ret (Homo sapiens), P07949 [Y791F]; experiment: Inhibition of Ret Y791F mutant at 10 times IC50 concentration after 90 mins in presence of ATP; outline: as §1
[9] = target: T3, Tyrosine-protein kinase Mer (Homo sapiens, UniProt Q12866); experiment: Inhibition of Mer expressed in Escherichia coli BL21 (DE3) cells using EFPIYDFLPAKKK-CONH2 as substrate after 180 mins by microfluid capillary electrophoresis assay
T3 sequence (Q12866 whole entry): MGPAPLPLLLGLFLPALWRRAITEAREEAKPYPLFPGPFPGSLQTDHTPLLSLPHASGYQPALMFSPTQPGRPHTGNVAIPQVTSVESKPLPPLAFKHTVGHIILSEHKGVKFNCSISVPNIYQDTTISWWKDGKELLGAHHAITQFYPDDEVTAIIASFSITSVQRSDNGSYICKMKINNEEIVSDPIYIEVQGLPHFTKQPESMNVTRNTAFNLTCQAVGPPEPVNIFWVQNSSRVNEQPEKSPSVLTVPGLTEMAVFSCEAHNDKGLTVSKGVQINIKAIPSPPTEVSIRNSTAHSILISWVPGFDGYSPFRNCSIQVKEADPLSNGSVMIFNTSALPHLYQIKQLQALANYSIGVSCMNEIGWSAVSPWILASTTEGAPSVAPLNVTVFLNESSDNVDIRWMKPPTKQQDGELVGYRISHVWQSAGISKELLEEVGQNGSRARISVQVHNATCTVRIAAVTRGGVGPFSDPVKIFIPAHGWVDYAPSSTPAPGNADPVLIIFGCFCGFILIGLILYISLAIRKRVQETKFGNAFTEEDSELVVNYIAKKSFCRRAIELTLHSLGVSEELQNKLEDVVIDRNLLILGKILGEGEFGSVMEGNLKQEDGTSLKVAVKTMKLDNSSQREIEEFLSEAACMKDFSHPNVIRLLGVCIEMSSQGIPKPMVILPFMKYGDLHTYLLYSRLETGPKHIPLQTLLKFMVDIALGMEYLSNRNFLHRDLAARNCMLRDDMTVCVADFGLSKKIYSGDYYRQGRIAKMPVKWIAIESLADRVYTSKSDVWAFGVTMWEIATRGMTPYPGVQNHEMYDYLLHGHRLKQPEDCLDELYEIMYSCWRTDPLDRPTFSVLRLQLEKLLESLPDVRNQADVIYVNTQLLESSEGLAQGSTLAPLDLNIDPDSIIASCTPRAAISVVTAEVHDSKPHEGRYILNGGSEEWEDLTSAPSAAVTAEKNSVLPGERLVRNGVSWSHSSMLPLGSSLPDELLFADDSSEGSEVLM

Sequence of Receptor-type tyrosine-protein kinase FLT3 (Homo sapiens) (P36888 whole entry): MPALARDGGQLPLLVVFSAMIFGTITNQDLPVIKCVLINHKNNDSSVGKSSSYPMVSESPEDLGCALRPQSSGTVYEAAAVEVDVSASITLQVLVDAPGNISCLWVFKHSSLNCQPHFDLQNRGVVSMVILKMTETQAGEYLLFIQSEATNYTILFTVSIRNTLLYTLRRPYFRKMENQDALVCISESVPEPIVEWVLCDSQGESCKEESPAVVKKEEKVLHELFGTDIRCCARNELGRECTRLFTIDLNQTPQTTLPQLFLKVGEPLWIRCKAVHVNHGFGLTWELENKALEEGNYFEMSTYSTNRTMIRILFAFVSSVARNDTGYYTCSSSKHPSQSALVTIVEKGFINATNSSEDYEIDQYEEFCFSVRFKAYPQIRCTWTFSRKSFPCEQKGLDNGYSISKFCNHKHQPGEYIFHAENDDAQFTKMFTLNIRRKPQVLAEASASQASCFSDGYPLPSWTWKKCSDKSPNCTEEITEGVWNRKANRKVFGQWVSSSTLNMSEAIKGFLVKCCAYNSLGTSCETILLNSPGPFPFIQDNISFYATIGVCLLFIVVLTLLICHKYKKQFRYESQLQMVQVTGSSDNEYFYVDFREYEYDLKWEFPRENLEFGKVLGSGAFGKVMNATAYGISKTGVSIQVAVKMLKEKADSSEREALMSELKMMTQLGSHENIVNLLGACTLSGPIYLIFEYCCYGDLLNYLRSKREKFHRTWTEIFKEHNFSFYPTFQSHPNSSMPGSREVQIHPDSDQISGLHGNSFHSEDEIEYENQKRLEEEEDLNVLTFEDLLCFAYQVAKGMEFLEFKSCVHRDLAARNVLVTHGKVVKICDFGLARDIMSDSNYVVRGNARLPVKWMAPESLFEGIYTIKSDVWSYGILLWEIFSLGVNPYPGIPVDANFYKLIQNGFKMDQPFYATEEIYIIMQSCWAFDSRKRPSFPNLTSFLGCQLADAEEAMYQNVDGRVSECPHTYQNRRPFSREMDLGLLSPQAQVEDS
Sequence of Proto-oncogene tyrosine-protein kinase receptor Ret (Homo sapiens), P07949 [Y791F] (P07949 whole entry Y791F): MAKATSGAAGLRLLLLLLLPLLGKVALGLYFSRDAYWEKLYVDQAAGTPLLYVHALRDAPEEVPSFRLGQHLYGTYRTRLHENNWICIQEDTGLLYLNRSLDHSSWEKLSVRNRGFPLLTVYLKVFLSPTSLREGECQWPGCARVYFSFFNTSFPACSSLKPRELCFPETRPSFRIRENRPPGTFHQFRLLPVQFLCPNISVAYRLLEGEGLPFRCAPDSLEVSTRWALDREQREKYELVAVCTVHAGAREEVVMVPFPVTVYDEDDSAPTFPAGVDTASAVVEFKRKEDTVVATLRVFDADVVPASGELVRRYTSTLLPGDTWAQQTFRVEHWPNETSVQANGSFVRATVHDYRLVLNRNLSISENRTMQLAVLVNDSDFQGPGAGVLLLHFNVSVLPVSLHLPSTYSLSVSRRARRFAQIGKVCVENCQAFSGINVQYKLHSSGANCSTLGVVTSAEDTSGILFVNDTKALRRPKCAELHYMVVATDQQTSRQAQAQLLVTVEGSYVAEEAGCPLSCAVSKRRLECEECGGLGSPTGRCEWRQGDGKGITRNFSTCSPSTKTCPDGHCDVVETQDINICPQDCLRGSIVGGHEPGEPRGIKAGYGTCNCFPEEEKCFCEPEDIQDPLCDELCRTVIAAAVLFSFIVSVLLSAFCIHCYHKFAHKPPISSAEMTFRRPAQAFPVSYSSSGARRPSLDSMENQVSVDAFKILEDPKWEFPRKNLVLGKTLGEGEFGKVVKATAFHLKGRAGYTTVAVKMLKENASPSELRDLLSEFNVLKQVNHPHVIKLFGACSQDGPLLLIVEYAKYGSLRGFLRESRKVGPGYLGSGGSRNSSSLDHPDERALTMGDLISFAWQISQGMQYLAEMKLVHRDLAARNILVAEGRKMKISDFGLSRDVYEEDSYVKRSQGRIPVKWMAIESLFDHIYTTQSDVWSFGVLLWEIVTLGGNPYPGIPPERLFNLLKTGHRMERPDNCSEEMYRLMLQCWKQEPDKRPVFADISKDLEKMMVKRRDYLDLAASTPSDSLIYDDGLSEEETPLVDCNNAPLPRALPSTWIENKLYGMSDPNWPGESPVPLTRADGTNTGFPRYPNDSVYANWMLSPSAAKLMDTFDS
Sequence of Proto-oncogene tyrosine-protein kinase receptor Ret (Homo sapiens) (P07949 whole entry): as the sequence (P07949 whole entry Y791F) above, with F791Y counted along it
Sequence of MAP kinase-activated protein kinase 2 (Homo sapiens) (P49137 whole entry, looked up): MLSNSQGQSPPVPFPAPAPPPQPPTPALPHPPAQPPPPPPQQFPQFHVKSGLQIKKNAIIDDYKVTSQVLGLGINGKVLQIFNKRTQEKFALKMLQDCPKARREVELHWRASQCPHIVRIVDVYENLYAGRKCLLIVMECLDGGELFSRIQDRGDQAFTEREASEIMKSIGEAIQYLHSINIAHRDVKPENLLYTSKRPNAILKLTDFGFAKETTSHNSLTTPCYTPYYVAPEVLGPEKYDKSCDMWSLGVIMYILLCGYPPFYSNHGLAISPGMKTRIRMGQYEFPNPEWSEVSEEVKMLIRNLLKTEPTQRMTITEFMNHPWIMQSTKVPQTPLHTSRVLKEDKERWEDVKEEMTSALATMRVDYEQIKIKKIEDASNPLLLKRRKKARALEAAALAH

Row | SMILES | IC50 [1] | IC50 [2] | inhibition [5] | inhibition [6] | inhibition [7] | inhibition [8] | also measured
1 | CNc1ncc2c(C(C)C)nn(CC3CCNCC3)c2n1 | > 30 µM | > 30 µM | – | – | – | – | –
2 | CCCCNc1ncc2c(-c3ccc(F)cc3)nn(C[C@H]3CC[C@H](N)CC3)c2n1 [PYRAZOLOPYRIMIDINE] | – | – | 82% | 92% | 59% | 56% | Vdss [3]: 5.83 L/kg; F [4]: 57%
3 | N[C@H]1CC[C@H](Cn2nc(-c3ccc(N4CCNCC4)cc3)c3cnc(NCCCc4ccccc4)nc32)CC1 | – | – | 82% | 94% | 79% | 67% | –
4 | CC(C)n1cnc2c(Nc3cccc(Cl)c3)nc(NCCO)nc21 | – | – | – | – | – | – | IC50 [9]: 11 µM
5 | CNc1ncc2c(C(C)C)nn(C[C@@H]3CCCN3)c2n1 | > 30 µM | > 30 µM | – | – | – | – | –
